Measured values gathered from unrelated publications.
Lines come from different studies, so protocols differ.
CDK4 with cyclin D3: Cyclin-dependent kinase 4, with cyclin D3 (CDK4, Homo sapiens, UniProt P11802)
CDK4 with cyclin D1: Cyclin-dependent kinase 4, with cyclin D1 (CDK4, Homo sapiens, UniProt P11802)
CDK4: Cyclin-dependent kinase 4 (CDK4, Homo sapiens, UniProt P11802)

| Compound | target | assay | setting | measurement | value |
| --- | --- | --- | --- | --- | --- |
| CC(C)(C)c1cc(C=C(C#N)C#N)cc(Br)c1O | CDK4 with cyclin D3 | enzyme activity, inhibitor | 0.5 µM | remaining activity | 96.5% |
| Cn1cncc1[C@@](O)(COc1ccc(C#N)cc1-c1ccc(OC(F)(F)F)cc1)c1ccc(C#N)cc1 | CDK4 with cyclin D3 | cell-free assay, competition with immobilised ligand | 1 µM | remaining binding | 92% |
| O=c1[nH]c2ccccc2n1C1CCN(Cc2ccc(-c3[nH]c4cc5ncnc5cc4nc3-c3ccccc3)cc2)CC1 | CDK4 with cyclin D1 | cell-free assay | 0.5 µM | remaining signal | 108% |
| CCOC(=O)[C@H]1Cc2c(cc([N+](=O)[O-])cc2[N+](=O)[O-])[C@H](O)[C@]12C(=O)Nc1cc(Cl)ccc12 | CDK4 | cell-free assay, inhibitor, TR-FRET | 1 µM | inhibition | 38.6% |
| N#CC1(c2ccccn2)CCN(Cc2cc(C(=O)O)c(=O)n3ccccc23)CC1 | CDK4 | cell-free assay, competition with immobilised ligand | 1 µM | remaining binding | 94% |
| CCOC(=O)[C@H]1Cc2c(cc([N+](=O)[O-])cc2[N+](=O)[O-])[C@@H](O)[C@@]12C(=O)Nc1c(F)cccc12 | CDK4 | cell-free assay, inhibitor, TR-FRET | 1 µM | inhibition | 52.6% |
| Cc1nn(C)cc1-c1nc2c(N3CCN(Cc4ccc(Cl)cc4)CC3)c(Cl)cnc2[nH]1 | CDK4 with cyclin D1 | binding, competition with immobilised ligand | 1 µM | remaining binding | 76% |
| Nc1ncc(-c2nc(N3CCOCC3)nc(N3CCOCC3)n2)c(C(F)F)n1 | CDK4 with cyclin D1 | binding, competition with immobilised ligand | 10 µM | remaining binding | 100% |
| CCOC(=O)[C@H]1Cc2c(cc([N+](=O)[O-])cc2[N+](=O)[O-])[C@@H](O)[C@@]12C(=O)Nc1ccc(Br)cc12 | CDK4 | cell-free assay, inhibitor, TR-FRET | 1 µM | inhibition | 76.3% |
